This is a sample that favours compounds with a hit; in the whole collection about 3.7% have one here.
KCNK9 inh = human KCNK9 channel inhibition; Q9NPC2; HEK293 KCNK9, FluxOR thallium flux fluorescence; stronger effect = lower value; B-score at 10 µM; hit rate 1.2% among 310,000; AID 488922;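 active = ratio B-score over 3 SD below the library mean, with starting fluorescence within 5 SD of its mean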;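 also: negative B-score means less thallium flux so channel inhibition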
KCNK3 block = human KCNK3 channel inhibition, primary screen. CHO-KCNK3 thallium flux, FluxOR fluorescence; stronger effect = lower value. B-score at 10 µM. hit rate 0.84% among 340,000;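 active = B-score under library mean minus 4 SD, starting fluorescence ratio at most library mean plus 5 SD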;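 also: more negative B-score means stronger inhibition of thallium flux through KCNK3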
Kir21 inh = Kir2.1 (mouse) channel inhibition. B-score at 10 µM. AID 1672. hit rate 0.85% among 310,000. HEK293-Kir2.1, FluxOR thallium flux fluorescence; stronger effect = lower value;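 active = fluorescence ratio B-score at or below minus 3 SD of library scores, with starting-brightness B-score within 2 SD, cut at about -4.2 in these data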;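 also: channel flux triggered by added potassium and thallium sulfate stimulus; B-score of peak minus minimum fluorescence over baseline after thallium stimulus; more negative B-score means stronger Kir2.1 block with less thallium influx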
KCNQ1 block = inhibitors of human KCNQ1 potassium channel. P51787. CHO-K1 KCNQ1, FluxOR thallium flux fluorescence; stronger effect = higher value. B-score at 10 µM. hit rate 1.3% among 310,000. AID 2642;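 active = compounds whose thallium flux B-score, printed positive for inhibition, exceeds three library SD while starting fluorescence stays within three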;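 also: channel opened by potassium depolarization with thallium stimulus after 20 min compound exposure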
Target sequence (P51787 whole entry, looked up): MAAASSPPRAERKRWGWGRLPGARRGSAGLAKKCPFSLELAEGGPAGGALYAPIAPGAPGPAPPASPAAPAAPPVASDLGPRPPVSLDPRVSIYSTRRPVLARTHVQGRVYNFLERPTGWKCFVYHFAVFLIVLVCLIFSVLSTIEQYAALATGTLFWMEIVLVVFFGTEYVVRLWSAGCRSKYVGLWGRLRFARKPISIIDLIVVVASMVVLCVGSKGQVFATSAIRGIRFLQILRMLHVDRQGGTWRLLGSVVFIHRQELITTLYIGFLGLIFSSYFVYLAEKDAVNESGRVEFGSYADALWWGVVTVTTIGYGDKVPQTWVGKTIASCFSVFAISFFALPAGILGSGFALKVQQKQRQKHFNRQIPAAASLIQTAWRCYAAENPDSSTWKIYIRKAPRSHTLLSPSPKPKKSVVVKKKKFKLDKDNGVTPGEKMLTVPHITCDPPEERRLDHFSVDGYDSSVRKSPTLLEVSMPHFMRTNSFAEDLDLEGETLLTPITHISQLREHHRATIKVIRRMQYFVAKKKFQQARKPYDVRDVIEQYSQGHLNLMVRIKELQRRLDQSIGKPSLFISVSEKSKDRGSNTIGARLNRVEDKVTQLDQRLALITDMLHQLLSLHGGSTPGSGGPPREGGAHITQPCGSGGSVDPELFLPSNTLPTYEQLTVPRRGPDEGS
hERG protect = compounds protecting human hERG from proarrhythmic drug block | AID 1511 | CHO-hERG, FluxOR thallium flux, dofetilide IC70 present | hit rate 0.51% among 310,000 | Q12809 | activation (rescue from dofetilide block), less the hit threshold, % at 10 µM;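 active = activation above the mean of controls blocked by dofetilide plus 5 SD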;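 also: thallium influx through hERG after potassium depolarization seen as dye fluorescence rise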
KCNQ1 act = potentiates or activates the human KCNQ1 potassium channel. P51787. CHO-K1 KCNQ1, thallium flux FluxOR fluorescence; stronger effect = higher value. B-score at 10 µM. hit rate 0.35% among 310,000. AID 2648;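 active = fluorescence ratio B-score, a plate-corrected score, at least three library SD, with initial intensity B-score within 5 SD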
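Material: CHO-K1 cells stably expressing KCNQ1. Medium: assay buffer for compound exposure, DMSO matched across wells. Reagent: K+/Tl+ depolarizing stimulus. Compound dosing: single-concentration screen. Times: 37 °C overnight plating, 90-min dark dye load, 20-min compound pretreatment. Technique: FluxOR Tl+ flux fluorescence.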
Active calls of the source: *; i = inactive; · = not tested or not shown.

SMILES	KCNK9 inh	KCNK3 block	Kir21 inh	KCNQ1 block	hERG protect	KCNQ1 act
CN(Cc1ccccc1F)C(=O)c1sccc1-c1ccccc1	i	i	-12*	i	-12	i
CCOc1ccc(NC(=O)CSc2nnc(NC(=O)C3CC3)s2)cc1	i	i	-0.02	i	-4	i
Cc1ccc2nc(-c3ccc(NC(=O)c4ccco4)cc3)[nH]c2c1	i	i	-0.31	i	-7	i
Cc1onc(-c2c(Cl)cccc2Cl)c1C(=O)ONC(=O)c1ccccc1	i	i	-5.2*	i	-8	i
O=c1c(Cl)c(Cl)cnn1Cc1nnc(-c2ccccc2Br)o1	i	i	0.12	i	-14	27*
CC(C)CC(=O)c1c(O)c(C=O)c(O)c2c1O[C@@]1(C)[C@@H](C2)C[C@H]2C[C@@H]1C2(C)C	·	i	·	·	·	·
COc1ccccc1CN1CCc2c([nH]c3ccccc23)C1	i	i	-1.3	i	-7	i
S=c1[nH]nc(CSc2nc3ccccc3s2)n1C1CCCCC1	-7.5*	i	-2.6	i	4	22*
COc1ccc2sc(-c3ccc(SC)cc3)c(-c3ccc(O)cc3)c2c1	·	i	·	·	·	·
CC(C)n1ncc2c(C(=O)Nc3cccc(S(=O)(=O)N(C)C)c3)cc(C3CC3)nc21	·	i	·	·	·	·
CC(=O)NCCNc1ccc([N+](=O)[O-])cc1C#N	i	i	0.86	i	5.8*	i
CC(C)Oc1ccc(C(CCN)C2CCCCC2)cc1 (centres undefined)	i	i	-8.3*	i	-15	i
Cc1ccc(C(=O)C[n+]2ccc3ccccc3c2)cc1	i	i	-0.83	i	-5	i
Cc1cccc(NC(=O)CN(CC2CCCO2)C(=O)c2oc3ccccc3c2C)c1C (centres undefined)	·	i	·	·	·	·
O=C(Oc1ccc(Br)cc1C(=S)N1CCOCC1)c1ccc(F)cc1	i	i	-0.56	i	-7	i
Clc1cc(Br)ccc1OCCOCCOc1cccc2cccnc12	i	i	-0.73	i	-2	i
C[C@@H]1CN([C@@H](C)CO)C(=O)c2cccc(NC(=O)C3CCCCC3)c2O[C@@H]1CN(C)C(=O)NC1CCCCC1	·	i	·	·	·	·
OC(CNCc1ccc(F)cc1)(c1ccc(F)cc1)c1ccc(F)cc1	-6.6*	i	-4.2	i	-9	i
CCn1cc(Br)c(C(=O)Nc2ccccc2C(=O)OC)n1	-6.6*	i	-0.23	i	-10	i
COc1ccccc1C=NN=C(NN=Cc1ccccc1OC)NN=Cc1ccccc1OC	·	-11*	·	·	·	·
C=C(C)CN(CC)c1nc(N)c(C#N)c(CC#N)c1C#N	i	i	1.3	i	-15	i
Cc1cccc(NC(=O)CCc2nnc3ccc(N4CCC(C)CC4)nn23)n1	i	i	1.6	i	-7	i
Cc1cccc(C(CC(=O)N2CCCCC2)c2ccccc2)c1O (centres undefined)	i	i	-0.68	i	-2	i
CN(C)C(C)(C)C#CCC(c1ccccc1)c1ccccc1	i	i	-5*	i	-5	i
COc1cc(CC(=O)OCC(=O)c2ccc[nH]2)cc(OC)c1OC	·	i	·	·	·	·
SMILES	KCNK9 inh	KCNK3 block	Kir21 inh	KCNQ1 block	hERG protect	KCNQ1 act
COc1cccc(NC(=O)COC(=O)C2CC(=O)N(c3ccc(C)cc3)C2)c1 (centres undefined)	·	i	·	·	·	·
CC(=O)c1cccc(N(CC(=O)Nc2ccc(S(=O)(=O)N3CCOCC3)cc2)S(C)(=O)=O)c1	i	i	2.9	i	-7	i
CC(NC(=O)CCN1C(=O)c2ccccc2C1=O)c1ccc2c(c1)CCCC2 (centres undefined)	i	i	-4.2*	i	-1	i
CC1Cc2ccccc2N1C(=S)NC(=O)c1ccc(Cl)cc1Cl (centres undefined)	i	i	1.1	i	32*	24*
CN(CCOCCOc1ccc2ccccc2c1)Cc1ccccc1	i	i	-7*	i	-14	i
Fc1ccc(COc2ccc(Br)cc2CNCc2ccncc2)cc1	i	i	-4.4*	i	-19	i

Source: PubChem (Johns Hopkins Ion Channel Center)
